Where two headings read alike, the source gives them in different places.
Columns and labels:
[1] = type: in vivo, mouse; details: mice, 1 unit/kg s.c. daily for 6 weeks, n = 7-9/group, P < 0.05
Summary of the method: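 Mice, n = 7–9/group, were injected s.c. daily for 6 weeks with saline, GLAR or DET (1 unit/kg). CSF from the cisterna magna (isoflurane, 4-h fast) and EDTA plasma were taken 24 h after the last dose. Insulin measured by ELISA on 10 µL CSF or 5 µL plasma, against standards from the injected insulins.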

[2] = type: in vivo, rat; details: rats
Summary of the method: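 Overnight-fasted rats, n = 8–10/dose, got NPH insulin or DET i.p. at 0, 0.1, 0.3, 1, 3 or 10 units/kg. They were anesthetized with isoflurane at 25 min and cisternal CSF drawn at 30 min, then blood collected. Insulin by ELISA (2 h at 4°C; conjugate 30 min; substrate 40 min). Glucose by glucometer in duplicate. Factorial ANOVA.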

[3] = men, plasma glucose comparably clamped; cited from earlier work
[4] = Food intake, body weight and body composition; type: in vivo, mouse; details: mice, P < 0.05; for body fat compared with the saline-control group: NMR
Summary of the method: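 Mice were first matched by fat mass using NMR while conscious. They then received (n = 12/group) daily s.c. saline, DET or GLAR at 1 unit/kg for 6 weeks. Body weight and food intake recorded weekly; NMR body composition repeated at the end. Repeated-measures ANOVA with Tukey post hoc.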

[5] = extended by albumin binding of the attached fatty acid; cited from earlier work
[6] = type: in vivo, mouse; details: mice, 1 unit/kg s.c.; for CSF insulin at 6 and 12 h: Ps < 0.05; for time by which plasma insulin had returned to baseline: sampled 0, 6, 12, 24, 48 h
Summary of the method: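 Mice fasted 4 h, n = 7–8/group, given 1 unit/kg s.c. GLAR or DET. CSF (~15 µL, glass capillary) drawn from the cisterna magna under isoflurane at baseline and 6, 12, 24, 48 h, then trunk blood taken into chilled EDTA. Insulin measured by ELISA against standards made from each injected insulin. Blood-contaminated CSF discarded; factorial ANOVA.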

[7] = type: in vivo, rat; details: rats, 0.5 units/kg i.p.
Summary of the method: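 Rats, n = 6–8/time point, overnight-fasted, were given 0.5 units/kg i.p. NPH insulin or DET. Cisternal CSF taken under isoflurane at 5, 10, 20, 40, 80, 160 or 320 min, followed by EDTA blood. Insulin by ELISA with standards from each injected insulin. Plasma glucose by glucometer in duplicate. Factorial ANOVA.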

[8] = type: in vivo, rat; details: rats, 0.5 units/kg s.c.; for CSF insulin at 6, 12 and 24 h / plasma glucose at 6 h and 12 h: Ps < 0.05; for time by which plasma insulin had returned to baseline: sampled 0, 6, 12, 24, 48, 72 h
Summary of the method: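 Overnight-fasted rats, n = 7–8/group, received GLAR or DET 0.5 units/kg s.c. CSF (~150 µL) taken from the cisterna magna under isoflurane at 0, 6, 12, 24, 48 or 72 h, then blood collected after decapitation. Insulin by ELISA with standards from each injected insulin (450 minus 630 nm). Plasma glucose by glucometer in duplicate. Factorial ANOVA.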

[9] = clinical trials, basal insulin replacement; cited from earlier work
[10] = overweight humans, intravenous; cited from earlier work
[11] = Food intake and body weight after third-ventricular; type: in vivo, rat; details: rats, 8 mU I3VT
Summary of the method: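 Rats carried a third-ventricle cannula (2.2 mm posterior to bregma, midline), checked by drinking >5 mL within 30 min after 10 ng angiotensin II. Rats (n = 16) were handled for 4 days with food removed for the last 4 h of light. In randomized crossover 1 week apart, they received 8 mU DET or NPH insulin, or 2 µL saline, 1 h before dark. Food returned at dark; intake and weight taken at 24 and 48 h. Repeated-measures ANOVA, Tukey.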

insulin receptor = details: mice, cited from earlier work
[12] = 1 unit/kg s.c. daily for 6 weeks

Substance: Insulin detemir
- CSF insulin relative to controls 24 h after the final injection [1]: had increased insulin
- plasma glucose after 30 min ([2]; 0-10 units/kg i.p., 30 min postinjection, glucometer): dose-dependent decrease
- plasma insulin after 30 min ([2]; 0-10 units/kg i.p., 30 min postinjection, insulin ELISA, n = 8-10/dose): increased at all doses
- CSF insulin after 30 min ([2]; 0-10 units/kg i.p., CSF sampled 30 min postinjection, insulin ELISA): elevated after all doses
- dose at which apparent saturation of CSF insulin levels occurred ([2]; i.p., 30 min postinjection): ≤ 3 units/kg
- electroencephalogram activity in the frontal cortex compared with regular insulin [3]: significant change in electroencephalogram activity
- food intake compared with regular insulin [3]: significant reduction of food intake
- body fat compared with the saline-control group [4, 12]: significantly lower
- cumulative food intake compared with GLAR or saline groups [4, 12]: significantly lower
- plasma half-life [5]: 5 to 7 h
- CSF insulin after 24 and 48 h [6]: elevated CSF insulin levels
- CSF insulin at 6 and 12 h [6]: comparably increased
- plasma insulin at 6 h, DET compared with GLAR ([6]; n = 7-8/group, P < 0.05): elevated to a greater extent
- time by which plasma insulin had returned to baseline [6]: ≤ 24 h
- plasma glucose levels over time ([7]; 5-320 min, P < 0.05): relatively constant level for the duration of the experiment
- plasma glucose at 80, 160 and 320 min, DET relative to NPH ([7]; Ps < 0.05): sustained hypoglycemia
- insulin in plasma (160 and 320 min) and CSF (320 min), DET relative to NPH ([7]; planned comparison, P < 0.05): more prolonged elevation of insulin
- time at which CSF insulin reached baseline ([7]; sampled up to 320 min): > 320 min
- time at which plasma insulin was no longer elevated relative to baseline ([7]; sampled up to 320 min): > 320 min
- CSF insulin at 48 h [8]: continued to have elevated CSF insulin
- CSF insulin at 6, 12 and 24 h [8]: comparably increased
- plasma glucose at 6 h and 12 h [8]: reduced
- plasma insulin at 6 h, DET compared with GLAR ([8]; n = 7-8/group, P < 0.05): elevated more
- time by which plasma insulin had returned to baseline [8]: ≤ 24 h
- weight gain compared with other long-acting formulations [9]: less weight gain
- cerebrocortical activity [10]: increased cerebrocortical activity
- body weight after 24 h ([11]; P < 0.05): significant weight loss
- body weight after 48 h ([11]; P < 0.05): maintaining this weight loss
- food intake after 48 h relative to saline ([11]; crossover, n = 16): remained significantly reduced
- food intake over 24 h relative to saline ([11]; crossover, n = 16, P < 0.05): ate significantly less food
- uptake into the brain (insulin receptor; insulin in brain tissue extracts): preferential uptake of DET into the brain
- phosphorylation of the insulin receptor in hypothalamus (insulin receptor): selectively increased phosphorylation of the insulin receptor

Substance: insulin glargine
- plasma insulin relative to controls 24 h after the final injection [1]: continued to have elevated plasma insulin
- body fat compared with the saline-control group [4, 12]: higher
- body weight relative to saline-treated animals by week 6 ([4]; 1 unit/kg s.c. daily): increased relative to that of saline-treated animals
- CSF insulin after 24 and 48 h [6]: lower at 24 h and had returned to baseline by 48 h
- plasma insulin at 12 h, DET compared with GLAR ([6]; P < 0.05): higher plasma concentrations
- CSF insulin at 6 and 12 h [6]: comparably increased
- time by which plasma insulin had returned to baseline [6]: ≤ 48 h
- CSF insulin at 48 h [8]: returned to baseline
- plasma glucose at 24 h [8]: remained lower
- plasma insulin at 12 h, DET compared with GLAR ([8]; P < 0.05): higher plasma insulin
- CSF insulin at 6, 12 and 24 h [8]: comparably increased
- plasma glucose at 6 h and 12 h [8]: reduced
- time by which plasma insulin had returned to baseline [8]: ≤ 48 h
